Rows were chosen to be rich in hits. Some 1.4% of all compounds tested hit in one or more screens of this group.
Vif inh = HIV Vif inhibition; HEK293T cells, Vif self-association by quenched fluorescence, imaging, 24 h; inhibition, % at 7.49 µM; hit rate 0.35% among 340,000; AID 602346; in the data active = inhibition above about 50%, passing the limit was not always enough; inconclusive = no clear call, values can overlap the other calls; inactive = below about 31%
Myeloid diff MLP = promotes myeloid progenitor differentiation. ER-HoxA9 myeloid progenitors, lysozyme-GFP differentiation, flow cytometry. calls only at 10 µM. hit rate 1% among 360,000. AID 624256;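 active = normalized GFP-positive differentiation at or above the plate's own cutoff, the solvent-only control mean plus 3 SD; inconclusive = no clear call, values can overlap the other calls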;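 note: cells exposed to compound for four days before flow analysis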
T cell HTS = modulates CD8 T cell binding to vesicles; 2C CD8+ T cell-vesicle binding, flow cytometry; stronger effect = lower value; response (vesicle binding), % at 7 µM; hit rate 0.068% among 330,000; AID 2052;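 active = response, share of CD8 T cells binding vesicles, and their 90th percentile fluorescence all below set limits, cut at about 80% in these data, passing the limit was not always enough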;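 note: values below 100% mean blocked vesicle binding to the CD8+ T cells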
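Also added: QL9-peptide-loaded Drosophila micro-vesicles bearing Ld, ICAM-1 and B7-1; Test system: purified 2C TCR transgenic mouse naive CD8+ T cells; Measured by: cytometric PE anti-B7-1 and Alexa647 anti-CD8 signals after 1% paraformaldehyde fixation; Timing: binding step 1.5 h, 37 °C, antibody labelling 20 min, ice.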
CASP6 VEID inh = blocks human caspase-6 cleavage activity. purified caspase-6, Z-VEID-R110 cleavage fluorescence. hit rate 0.53% among 350,000. inhibition, % at 12.5 µM. P55212;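 active = mean inhibition across replicates at least about 35%, with every replicate also reaching that limit, limit read from the data; inconclusive = only one of the two criteria met; inactive = neither criterion met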
Target sequence (P55212 24-179 limits assumed): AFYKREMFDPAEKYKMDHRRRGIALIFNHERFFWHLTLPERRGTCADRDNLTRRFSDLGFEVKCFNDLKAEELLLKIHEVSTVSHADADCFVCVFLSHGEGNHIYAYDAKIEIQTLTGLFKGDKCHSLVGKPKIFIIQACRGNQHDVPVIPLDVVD
Target sequence (P55212 194-293 limits assumed): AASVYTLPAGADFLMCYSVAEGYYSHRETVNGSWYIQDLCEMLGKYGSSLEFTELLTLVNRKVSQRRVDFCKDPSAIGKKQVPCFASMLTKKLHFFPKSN
Numbers stand for hits; ! = a repeat was not active.

Screening CC(=O)Nc1cc(-c2ccc(F)cc2)cn2c(-c3ccc(F)c(Cl)c3)cnc12 returned Vif inh inactive, Myeloid diff MLP inactive and CASP6 VEID inh inactive.
Cc1ccc(-n2cc(CN3CCC(CO)(Cc4ccccc4)CC3)cn2)cc1 was read as T cell HTS inactive and CASP6 VEID inh inactive.
Screening CCOC(=O)c1c(-c2ccccc2)csc1NC(=O)/C(C#N)=C/c1ccc(OC)c(OC)c1 returned Vif inh inactive, Myeloid diff MLP active and T cell HTS inactive.
`Cc1ccccc1NS(=O)(=O)c1ccc(NC(=O)CSCc2ccc(Br)cc2)cc1` gave Vif inh inactive, Myeloid diff MLP inactive and T cell HTS 0.0.
Screening O=[N+]([O-])c1cccc(Nc2c([N+](=O)[O-])ccc3nonc23)c1 returned Vif inh inactive, Myeloid diff MLP active, T cell HTS inactive and CASP6 VEID inh inactive.
Screening COc1cc(C)ccc1S(=O)(=O)NC(=O)C1(C)CCN1C(=O)Cc1ccc(Cl)cc1Cl (configuration not stated) returned Vif inh inactive, Myeloid diff MLP active and CASP6 VEID inh inactive.
O=C(CN(C(=O)c1ccccc1)C(=O)c1ccccc1)OCc1ccccc1 was read as Vif inh 77, Myeloid diff MLP inactive and CASP6 VEID inh inactive.
C[c-]1[c-](C)[c-](C)[c-](C)[c-]1C.[Fe].c1cc2nccc(N3CCCC3)[c-]2c1 (configuration not stated) was read as Vif inh inactive, Myeloid diff MLP inactive, T cell HTS inactive and CASP6 VEID inh 38.0!.
Screening COc1cc(-c2nc3cc(C)ccn3c2NC2CCCCC2)ccc1-c1ccc(C(C)=O)cc1 returned Vif inh inactive, Myeloid diff MLP active and T cell HTS inactive.
For C[C@H]1CN([C@@H](C)CO)C(=O)c2cc(C#CCN(C)C)cnc2O[C@H]1CN(C)S(=O)(=O)c1ccccc1 the results were CASP6 VEID inh inactive.
Screening CC(C)NC(=O)NCC[C@H]1CC[C@@H](NC(=O)CCN2CCCCC2)[C@H](CO)O1 returned CASP6 VEID inh inactive.
C[C@@H]1CN([C@@H](C)CO)C(=O)c2cc(-c3ccccc3F)cnc2O[C@@H]1CN(C)C(=O)NC1CCCC1 was read as CASP6 VEID inh inactive.
For COc1ccc(C(=O)Nc2nnc(Cc3cccs3)s2)cc1OC the results were Vif inh inactive, Myeloid diff MLP active and T cell HTS inactive.
O=C(Nc1ccon1)C12CC3CC(C1)CC(n1cnc([N+](=O)[O-])n1)(C3)C2 was read as Vif inh inactive, Myeloid diff MLP inactive, T cell HTS inactive and CASP6 VEID inh inactive.
O=S(=O)(NC1CCc2ccccc21)c1ccccc1 (configuration not stated) was read as Vif inh inactive, Myeloid diff MLP inactive and CASP6 VEID inh inactive.
Screening Cc1ccc(S(=O)(=O)/N=C2\C=C(Nc3cccc(C(=O)O)c3)C(=O)c3ccccc32)c(C)c1 returned Vif inh inactive, Myeloid diff MLP inactive, T cell HTS inactive and CASP6 VEID inh 100.
For Cc1cc(C)nc(NC(=S)Nc2cccc(Cl)c2Cl)c1 the results were Vif inh inactive, Myeloid diff MLP active, T cell HTS inactive and CASP6 VEID inh inactive.
For CSCC[C@H](NC(=O)Nc1cccc(C(F)(F)F)c1)C(=O)O the results were Vif inh inactive, Myeloid diff MLP inactive and T cell HTS inactive.
Screening O=C(/C=C/c1ccncc1)c1cc(Cl)ccc1O returned Vif inh inactive, Myeloid diff MLP active, T cell HTS inactive and CASP6 VEID inh inactive.
COc1ccc(C#Cc2ccc3c(c2)[C@]2(C(=O)N3)[C@H](c3ccc(OCCO)cc3)N3[C@H](c4ccccc4)[C@H](c4ccccc4)OC(=O)[C@H]3[C@@H]2C(=O)N2CCCCCCC2)cc1 was read as CASP6 VEID inh inactive.
For Cc1cc(C(=O)Cn2nnc3ccccc3c2=O)c(C)n1-c1ccccc1F the results were Vif inh inactive, Myeloid diff MLP active and T cell HTS inactive.
Screening O=C(CSCc1ccc(Br)cc1)Nc1ccc(S(=O)(=O)N2CCOCC2)cc1 returned Vif inh inactive, Myeloid diff MLP inactive and T cell HTS inactive.
Screening N#Cc1ccc(C(C(=O)NC2CCCCC2)n2c(=O)c(-c3cc4ccccc4[nH]3)nc3ccccc32)cc1 (configuration not stated) returned Myeloid diff MLP active and CASP6 VEID inh inactive.
Cn1c(=O)c2[nH]c(CCc3ccncc3)nc2n(C)c1=O was read as Vif inh inactive, Myeloid diff MLP inactive and CASP6 VEID inh inactive.
For O=C1O[C@H](c2ccccc2)[C@H](c2ccccc2)N2[C@H]1[C@@H](C(=O)N1CCCCCCC1)[C@]1(C(=O)Nc3ccc(C#CC4=CCCCC4)cc31)[C@H]2c1ccc(O)cc1 the results were CASP6 VEID inh inactive.

High-throughput results: PubChem BioAssay, several laboratories
